These results are taken from PMC8383301 (Molecular Pharmaceutics, 2021).

In series [1] the test system is P-gp. The following applies: enriched diet; mice models of AD; cited from earlier work.
Series [2] deals with P-glycoprotein (P-gp). On the set-up: species or system Wistar rats. The following applies: rat, in vivo.
The test system of series [3] is P-glycoprotein (P-gp). As to the kind of experiment: Western blot of P-gp expression in whole-brain tissue. The format is in vivo, Wistar rats. Conditions: MC111 4.5 or 6 mg/kg, 24 h.
Series [4] concerns pregnane X receptor (PXR). As to the kind of experiment: Western blot of PXR expression in whole-brain tissue. The format is in vivo, Wistar rats. In a few lines: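 Male Wistar rats (RjHan:WI) got a single i.v. tail-vein dose of 4.5 or 6 mg/kg (n = 6 each) or vehicle (n = 6) under isoflurane, 24 h before scanning. The vehicle was 5% DMSO, 10% PEG 300 and 85% water. Whole-brain tissue was extracted in cold RIPA with protease inhibitors (~10:1 v/w). Semidry transfer to PVDF ran 2 h; blocking was 1 h in 3% BSA/TBST. PXR was normalised to histone H3, and group means to control.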

Series [5] in a line: Safety of MC111 administration to rats. The format is in vivo. The following applies: 6 mg/kg dose.
The conditions of series [6]: rat, in vivo, 4.5 mg/kg.
The subject of series [7] is P-gp. Conditions: colo-320 cells; cited from earlier work.
Series [8] concerns P-gp. Conditions: SW480 human colon adenocarcinoma cells; cited from earlier work.
Series [9] concerns breast cancer resistance protein (BCRP). Conditions: colo-320 and MCF7 cells; cited from earlier work.
The test system of series [10] is P-gp. Conditions: long-term exposure (60 days); rat brain microvascular endothelial cells in vitro; cited from earlier work.
Series [11] relates to P-gp. The following applies: caco-2 cells; cited from earlier work.
Series [12] has as its system P-gp. The following applies: isolated brain capillaries in vitro; cited from earlier work.
Series [13] relates to P-gp. The following applies: transgenic mouse model of human AD; treatment for 7 days; cited from earlier work.

Structures are written as SMILES. Entries after “also recorded” stand apart in the source; their conditions may differ. Like-named read-outs stand apart in the source and are kept apart here.

As for `C=C1/C(=C\C=C2/CCC[C@]3(C)[C@@H]([C@H](C)CCCC(C)(C)O)CC[C@@H]23)C[C@@H](O)C[C@@H]1O` [1,25-Dihydroxyvitamin D3], in the series on P-gp [1], the Aβ deposition result is on record as “reduced” and the P-gp function result is “induced”.
Regarding `Oc1ccc(-c2ccc(CN3CCN(C4CCCCC4)CC3)cc2)cc1` [MC111, 4′-((4-cyclohexylpiperazin-1-yl)methyl)-[1,1′-biphenyl]-4-ol], in the series on P-glycoprotein (P-gp) [2], the “SUV–TAC of the whole brain, differences among the groups” value is “did not find any significant differences” and the “decrease of whole-brain K1 compared to the low-dose group” value was found to be 29%. In the series on P-glycoprotein (P-gp) [2] (4.5 mg/kg), the “SUV40–60 min of the whole brain” value came to 0.45 ± 0.02; the “decrease of VT and K1 values compared to the control group” value is given as “not statistically significant”; the “decrease of whole-brain K1 compared to controls” value is 7%; the “decrease of whole-brain VT compared to controls” value came out at 6%. Moreover, in the series on P-glycoprotein (P-gp) [2] (6 mg/kg), the “K1 and VT values compared to the control group” value was “significant reduction”; the “decrease of whole-brain K1 compared to controls” value turned out to be 34%. In addition, the “P-gp expression, treated vs control” value in the series on P-glycoprotein (P-gp) [3] is “did not detect changes; also recorded: no significant differences”. For the same compound, the “PXR expression levels, treated vs control” value in series [4] was “did not detect any increase”. In series [4] (high-dose group, MC111 6 mg/kg), the PXR expression levels result is recorded as “tendency to lower levels”. The safety of administration entry in series [5] is given as “safely administered”. The “Ke vs control group” value in series [6] is recorded as “no significant differences”. In addition, the “[3H]verapamil efflux (P-gp function)” value in the series on P-gp [7] is recorded as “increase”. Besides, the P-gp expression entry with P-gp [8] is listed as “increases”. Moreover, the “BCRP function and expression” value in series [9] is recorded as “activates”.
For `NC(=O)N1c2ccccc2C=Cc2ccccc21` [carbamazepine], the “P-gp expression levels and P-gp function” value with P-gp [10] is “increased”.
In the case of `COc1cc2c(c(OC)c1OC)-c1ccc(OC)c(=O)cc1[C@@H](NC(C)=O)CC2` [colchicine], in the series on P-gp [11], the P-gp expression result is “increased” and the P-gp function result is reported as “without increasing”.
For the compound `CC(C)=CCC[C@]1(C)[C@@H](CC=C(C)C)C[C@@]2(CC=C(C)C)C(=O)[C@]1(C(=O)C(C)C)C(=O)C(CC=C(C)C)=C2O` [hyperforin], the “P-gp expression and function” value in the series on P-gp [12] is “increase”.
With `CCC1(c2ccccc2)C(=O)NC(=O)NC1=O` [phenobarbital], the “P-gp expression levels and P-gp function” value in the series on P-gp [10] is given as “increased”.
On to `O=C1NC(=O)C(c2ccccc2)(c2ccccc2)N1` [phenytoin], for which the “P-gp expression levels and P-gp function” value with P-gp [10] was “increased”.
In the case of `CC(=O)[C@H]1[C@H](C#N)C[C@H]2[C@@H]3CC=C4C[C@@H](O)CC[C@]4(C)[C@H]3CC[C@@]21C` [pregnenolone-16α-carbonitrile], the P-gp function result in the series with P-gp [13] was “restored”.
In the case of `CO[C@H]1/C=C/O[C@@]2(C)Oc3c(C)c(O)c4c(O)c(c(/C=N/N5CCN(C)CC5)c(O)c4c3C2=O)NC(=O)/C(C)=C\C=C\[C@H](C)[C@H](O)[C@@H](C)[C@@H](O)[C@@H](C)[C@H](OC(C)=O)[C@@H]1C` [rifampin], the “P-gp expression and function” value in the series with P-gp [12] is recorded as “increase”.
For the compound `CCCC(CCC)C(=O)O` [valproic acid], the “P-gp expression levels and P-gp function” value with P-gp [10] was “increased”.
